Data from ChEMBL document CHEMBL2396581, “20(S)-Protopanaxadiol (PPD) analogues chemosensitize multidrug-resistant cancer cells to clinical anticancer drugs” (Bioorg Med Chem, 2013).
Values belong to the compound of their own block, whether it stands above or below them.

What was measured:
Assay type in all cases: cell-based; call rule not given here
[1] = molecular target: T1, ATP-dependent translocase ABCB1 (Homo sapiens, UniProt P08183); test: Inhibition of p-gp in human KB/VCR cells assessed as potentiation of 1 uM docetaxel-induced cytotoxicity at 5 uM after 72 hrs by MTT assay
How it was run: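 KBvcr cells seeded at 5 × 10^3 per well were cotreated with 5 μM compound and 1 μM docetaxel for 72 h. Survival (%) was read by MTT and compared with wells without docetaxel.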

[2] = molecular target: T1, ATP-dependent translocase ABCB1; test: Inhibition of p-gp in human KB/VCR cells assessed as intracellular accumulation of adriamycin at 5 uM after 3 hrs by fluorescence assay relative to control
How it was run: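 KBvcr cells plated at 1 × 10^5 per well were given ADM (final 10 μM) with 5 μM compound for 3 h. After ice-cold PBS wash and lysis in 1% SDS, intrinsic ADM fluorescence (ex 485/em 590 nm) was read. Results are expressed as a ratio to the ADM-only control, mean ± SD, n = 3.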

[3] = Cytotoxicity against human KB/VCR cells assessed as cell viability at 5 uM after 72 hrs by MTT assay
How it was run: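 KB/VCR cells in DMEM with 10% FBS and penicillin/streptomycin, 37 °C, 5% CO2. Cells were allowed to attach for 12 h, then exposed to compound for 72 h. MTT was added for 4 h and formazan read at 490 nm.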

[4] = molecular target: T1, ATP-dependent translocase ABCB1; test: Inhibition of p-gp in human KB/VCR cells assessed as potentiation of adriamycin-induced cytotoxicity at 5 uM after 72 hrs by MTT assay
[5] = molecular target: T1, ATP-dependent translocase ABCB1; test: Inhibition of p-gp in human KB/VCR cells assessed as potentiation of vincristine-induced cytotoxicity at 5 uM after 72 hrs by MTT assay
[6] = molecular target: T1, ATP-dependent translocase ABCB1; test: Inhibition of p-gp in human KB/VCR cells assessed as intracellular accumulation of rhodamine123 at 3 uM after 2 hrs by microplate fluorometric analysis
How it was run: (§1)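 KBvcr cells plated at 1 × 10^5 per well were pretreated with graded compound concentrations, then given Rhodamine123 10 μM for 2 h at 37 °C. Cells were washed with ice-cold PBS and lysed in 1% SDS. Fluorescence (ex 494/em 517 nm) was read on a microplate fluorometer and compared with untreated cells. Three independent experiments.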

[7] = molecular target: T1, ATP-dependent translocase ABCB1; test: Inhibition of p-gp in human KB/VCR cells assessed as intracellular accumulation of rhodamine123 at 2 uM after 2 hrs by microplate fluorometric analysis; how it was run: as §1
[8] = molecular target: T1, ATP-dependent translocase ABCB1; test: Inhibition of p-gp in human KB/VCR cells assessed as intracellular accumulation of rhodamine123 at 0.5 uM after 2 hrs by microplate fluorometric analysis; how it was run: as §1
[9] = molecular target: T1, ATP-dependent translocase ABCB1; test: Inhibition of p-gp in human KB/VCR cells assessed as intracellular accumulation of rhodamine123 after 2 hrs by microplate fluorometric analysis
How it was run: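 KBvcr cells plated at 1 × 10^5 per well and incubated 2 h at 37 °C in CO2 incubator with 10 μM Rhodamine123, with or without test compounds. Cells washed with ice-cold PBS, then lysed in 1% SDS/PBS. Fluorescence read at ex 494/em 517 nm. Accumulation ratio taken relative to untreated cells. Mean SD of three independent experiments.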

[10] = molecular target: T1, ATP-dependent translocase ABCB1; test: Inhibition of p-gp in human KB/VCR cells assessed as potentiation of adriamycin-induced cytotoxicity at 5 uM after 72 hrs by MTT assay relative to verapamil
[11] = molecular target: T1, ATP-dependent translocase ABCB1; test: Inhibition of p-gp in human KB/VCR cells assessed as potentiation of vincristine-induced cytotoxicity at 5 uM after 72 hrs by MTT assay relative to verapamil
[12] = molecular target: T1, ATP-dependent translocase ABCB1; test: Inhibition of p-gp in human KB/VCR cells assessed as potentiation of 1 uM docetaxel-induced cytotoxicity at 5 uM after 72 hrs by MTT assay relative to verapamil
[13] = molecular target: T1, ATP-dependent translocase ABCB1; test: Inhibition of p-gp in human KB/VCR cells assessed as potentiation of 100 nM docetaxel-induced cytotoxicity after 72 hrs by MTT assay
How it was run: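 KBvcr cells cultured 72 h with fixed 100 nM docetaxel and graded modulator concentrations. Viability read by MTT, formazan at 490 nm. EC50 calculated from dose–response. Mean SD of three independent experiments.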

[14] = molecular target: T1, ATP-dependent translocase ABCB1; test: Inhibition of p-gp in human KB/VCR cells assessed as intracellular accumulation of rhodamine123 at 1 uM after 2 hrs by microplate fluorometric analysis; how it was run: as §1

T1 sequence (P08183 whole entry): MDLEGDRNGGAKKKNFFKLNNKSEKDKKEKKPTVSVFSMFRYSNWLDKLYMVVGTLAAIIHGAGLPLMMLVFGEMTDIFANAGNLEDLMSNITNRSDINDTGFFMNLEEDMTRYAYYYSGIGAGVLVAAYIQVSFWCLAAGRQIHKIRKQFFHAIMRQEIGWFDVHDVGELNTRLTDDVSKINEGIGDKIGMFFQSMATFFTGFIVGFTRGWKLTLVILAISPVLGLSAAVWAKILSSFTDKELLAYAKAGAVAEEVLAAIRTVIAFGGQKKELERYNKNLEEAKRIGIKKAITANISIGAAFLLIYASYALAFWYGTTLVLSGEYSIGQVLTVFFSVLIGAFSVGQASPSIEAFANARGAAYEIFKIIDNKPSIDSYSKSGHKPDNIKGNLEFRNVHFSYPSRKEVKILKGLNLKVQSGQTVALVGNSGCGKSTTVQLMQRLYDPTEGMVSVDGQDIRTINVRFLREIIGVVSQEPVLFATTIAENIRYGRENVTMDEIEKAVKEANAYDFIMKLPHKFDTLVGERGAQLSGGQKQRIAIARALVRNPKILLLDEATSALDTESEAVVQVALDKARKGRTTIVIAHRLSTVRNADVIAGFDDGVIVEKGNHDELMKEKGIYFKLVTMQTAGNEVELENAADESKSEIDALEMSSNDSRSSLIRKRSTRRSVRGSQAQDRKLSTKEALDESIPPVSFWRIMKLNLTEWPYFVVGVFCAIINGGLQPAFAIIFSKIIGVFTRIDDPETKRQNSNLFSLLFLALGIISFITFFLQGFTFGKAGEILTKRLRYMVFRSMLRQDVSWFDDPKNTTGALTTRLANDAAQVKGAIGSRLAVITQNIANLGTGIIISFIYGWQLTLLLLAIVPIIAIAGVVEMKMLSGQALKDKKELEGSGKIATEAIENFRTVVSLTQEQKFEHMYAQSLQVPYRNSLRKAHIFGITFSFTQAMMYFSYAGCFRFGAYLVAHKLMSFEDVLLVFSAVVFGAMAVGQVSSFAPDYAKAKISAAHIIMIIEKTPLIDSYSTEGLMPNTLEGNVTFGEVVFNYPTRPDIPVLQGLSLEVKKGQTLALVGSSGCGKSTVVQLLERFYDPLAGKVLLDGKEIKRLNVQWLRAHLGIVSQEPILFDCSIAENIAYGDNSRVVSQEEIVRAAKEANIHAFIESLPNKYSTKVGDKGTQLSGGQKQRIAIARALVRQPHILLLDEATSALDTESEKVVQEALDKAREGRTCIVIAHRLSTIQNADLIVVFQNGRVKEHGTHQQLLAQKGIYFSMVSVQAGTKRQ

SMILES: CC1(C)[C@@H](O)CC[C@]2(C)[C@H]3C[C@@H](O)[C@@H]4[C@@H]([C@@](C)(O)CCCNCCc5ccc6c(c5)OCO6)CC[C@@]4(C)[C@]3(C)CC[C@@H]12
inhibition (INH) [1]: Active

fold change (FC) [2]: 1.3
SMILES: CC1(C)[C@@H](O)CC[C@]2(C)[C@H]3C[C@@H](O)[C@@H]4[C@@H]([C@@](C)(O)CCCNCCCc5ccccc5)CC[C@@]4(C)[C@]3(C)CC[C@@H]12
inhibition (INH) [1]: Active | Activity [3]: Toxic

SMILES: CC1(C)[C@@H](O)CC[C@]2(C)[C@H]3C[C@@H](O)[C@@H]4[C@@H]([C@@](C)(O)CCCNCc5ccccn5)CC[C@@]4(C)[C@]3(C)CC[C@@H]12
inhibition (INH) [1]: Active

fold change (FC) [2]: 1.3
SMILES: CC1(C)[C@@H](O)CC[C@]2(C)[C@H]3C[C@@H](O)[C@@H]4[C@@H]([C@@](C)(O)CCCNCc5cccnc5)CC[C@@]4(C)[C@]3(C)CC[C@@H]12
inhibition (INH) [4]: Active | inhibition (INH) [5]: Active | inhibition (INH) [1]: Active

SMILES: CC1(C)[C@@H](O)CC[C@]2(C)[C@H]3C[C@@H](O)[C@@H]4[C@@H]([C@@](C)(O)CCCNCc5ccncc5)CC[C@@]4(C)[C@]3(C)CC[C@@H]12
inhibition (INH) [1]: Active

SMILES: COc1ccc(NCCC[C@](C)(O)[C@H]2CC[C@]3(C)[C@@H]2[C@H](O)C[C@@H]2[C@@]4(C)CC[C@H](O)C(C)(C)[C@@H]4CC[C@]23C)cc1
inhibition (INH) [1]: Not Active

SMILES: CC1(C)[C@@H](O)CC[C@]2(C)[C@H]3C[C@@H](O)[C@@H]4[C@@H]([C@@](C)(O)CCCNCc5ccccc5)CC[C@@]4(C)[C@]3(C)CC[C@@H]12
RFU [6]: 95300 | RFU [7]: 57000 | RFU [8]: 39800 | fold change (FC) [2]: 1.3 | inhibition (INH) [9]: Dose-dependent effect | fold change (FC) [10]: 1.3 | fold change (FC) [11]: 1.3 | fold change (FC) [12]: 1.5 | inhibition (INH) [1]: Active | inhibition (INH) [13]: Dose-dependent effect

SMILES: C[C@H](NCCC[C@](C)(O)[C@H]1CC[C@]2(C)[C@@H]1[C@H](O)C[C@@H]1[C@@]3(C)CC[C@H](O)C(C)(C)[C@@H]3CC[C@]12C)c1ccccc1
inhibition (INH) [1]: Active | Activity [3]: Toxic

SMILES: COc1ccc(CNCCC[C@](C)(O)[C@H]2CC[C@]3(C)[C@@H]2[C@H](O)C[C@@H]2[C@@]4(C)CC[C@H](O)C(C)(C)[C@@H]4CC[C@]23C)cc1
inhibition (INH) [1]: Active

SMILES: CC1(C)[C@@H](O)CC[C@]2(C)[C@H]3C[C@@H](O)[C@@H]4[C@@H]([C@@](C)(O)CCCNCc5ccc(F)cc5)CC[C@@]4(C)[C@]3(C)CC[C@@H]12
inhibition (INH) [1]: Active | Activity [3]: Toxic

SMILES: CC1(C)[C@@H](O)CC[C@]2(C)[C@H]3C[C@@H](O)[C@@H]4[C@@H]([C@@](C)(O)CCCNCc5ccc(Cl)cc5)CC[C@@]4(C)[C@]3(C)CC[C@@H]12
inhibition (INH) [1]: Active | Activity [3]: Toxic

SMILES: COc1ccc(CNCCC[C@](C)(O)[C@H]2CC[C@]3(C)[C@@H]2[C@H](O)C[C@@H]2[C@@]4(C)CC[C@H](O)C(C)(C)[C@@H]4CC[C@]23C)cc1OC
inhibition (INH) [1]: Active

RFU [6]: 105300 | RFU [7]: 63700 | RFU [14]: 48700 | RFU [8]: 43200 | fold change (FC) [2]: 1.3 | inhibition (INH) [9]: Dose-dependent effect
SMILES: CC1(C)[C@@H](O)CC[C@]2(C)[C@H]3C[C@@H](O)[C@@H]4[C@@H]([C@@](C)(O)CCCNCCc5ccccc5)CC[C@@]4(C)[C@]3(C)CC[C@@H]12
fold change (FC) [10]: 1.4 | fold change (FC) [11]: 1.8 | fold change (FC) [12]: 2.6 | inhibition (INH) [1]: Active | inhibition (INH) [13]: Dose-dependent effect

fold change (FC) [2]: 1.3
SMILES: CC1(C)[C@@H](O)CC[C@]2(C)[C@H]3C[C@@H](O)[C@@H]4[C@@H]([C@@](C)(O)CCCNCCc5ccc(Cl)cc5)CC[C@@]4(C)[C@]3(C)CC[C@@H]12
inhibition (INH) [1]: Active | Activity [3]: Toxic

fold change (FC) [2]: 1.3
SMILES: CC1(C)[C@@H](O)CC[C@]2(C)[C@H]3C[C@@H](O)[C@@H]4[C@@H]([C@@](C)(O)CCCNCCc5ccc([N+](=O)[O-])cc5)CC[C@@]4(C)[C@]3(C)CC[C@@H]12
inhibition (INH) [1]: Active | Activity [3]: Toxic

fold change (FC) [2]: 1.3
SMILES: COc1ccc(CCNCCC[C@](C)(O)[C@H]2CC[C@]3(C)[C@@H]2[C@H](O)C[C@@H]2[C@@]4(C)CC[C@H](O)C(C)(C)[C@@H]4CC[C@]23C)cc1OC
inhibition (INH) [4]: Active | inhibition (INH) [5]: Active | inhibition (INH) [1]: Active

SMILES: CNCCC[C@](C)(O)[C@H]1CC[C@]2(C)[C@@H]1[C@H](O)C[C@@H]1[C@@]3(C)CC[C@H](O)C(C)(C)[C@@H]3CC[C@]12C
inhibition (INH) [1]: Not Active

SMILES: CCNCCC[C@](C)(O)[C@H]1CC[C@]2(C)[C@@H]1[C@H](O)C[C@@H]1[C@@]3(C)CC[C@H](O)C(C)(C)[C@@H]3CC[C@]12C
inhibition (INH) [1]: Not Active

SMILES: CCCNCCC[C@](C)(O)[C@H]1CC[C@]2(C)[C@@H]1[C@H](O)C[C@@H]1[C@@]3(C)CC[C@H](O)C(C)(C)[C@@H]3CC[C@]12C
inhibition (INH) [1]: Not Active

SMILES: CC(C)NCCC[C@](C)(O)[C@H]1CC[C@]2(C)[C@@H]1[C@H](O)C[C@@H]1[C@@]3(C)CC[C@H](O)C(C)(C)[C@@H]3CC[C@]12C
inhibition (INH) [1]: Not Active

SMILES: CC(C)(C)NCCC[C@](C)(O)[C@H]1CC[C@]2(C)[C@@H]1[C@H](O)C[C@@H]1[C@@]3(C)CC[C@H](O)C(C)(C)[C@@H]3CC[C@]12C
inhibition (INH) [1]: Not Active

SMILES: CC1(C)[C@@H](O)CC[C@]2(C)[C@H]3C[C@@H](O)[C@@H]4[C@@H]([C@@](C)(O)CCCNC5CC5)CC[C@@]4(C)[C@]3(C)CC[C@@H]12
inhibition (INH) [1]: Not Active

SMILES: CC1(C)[C@@H](O)CC[C@]2(C)[C@H]3C[C@@H](O)[C@@H]4[C@@H]([C@@](C)(O)CCCNCCCn5ccnc5)CC[C@@]4(C)[C@]3(C)CC[C@@H]12
inhibition (INH) [1]: Not Active

SMILES: CC1(C)[C@@H](O)CC[C@]2(C)[C@H]3C[C@@H](O)[C@@H]4[C@@H]([C@@](C)(O)CCCNCCN5CCNCC5)CC[C@@]4(C)[C@]3(C)CC[C@@H]12
inhibition (INH) [1]: Not Active

SMILES: CC1(C)[C@@H](O)CC[C@]2(C)[C@H]3C[C@@H](O)[C@@H]4[C@@H]([C@@](C)(O)CCCNCCCO)CC[C@@]4(C)[C@]3(C)CC[C@@H]12
inhibition (INH) [1]: Not Active

SMILES: CC(C)=CCC[C@](C)(O)[C@H]1CC[C@]2(C)[C@@H]1[C@H](O)C[C@@H]1[C@@]3(C)CC[C@H](O)C(C)(C)[C@@H]3CC[C@]12C
inhibition (INH) [1]: Not Active | Activity [3]: Non-toxic

RFU [6]: 98700 | RFU [7]: 53000 | RFU [14]: 46100 | RFU [8]: 35900
SMILES: COc1ccc(CCN(C)CCC[C@@](C#N)(c2ccc(OC)c(OC)c2)C(C)C)cc1OC
